From ChEMBL document CHEMBL4513216, “Probing the Open Global Health Chemical Diversity Library for Multistage-Active Starting Points for Next-Generation Antimalarials” (ACS Infect Dis, 2020)

Assay: Toxicity liver stage against HepG2, at 10uM
Assay type: cell-based
Parameters: test concentration 10 uM, cell line HepG2-A16-CD81EGFP
Conditions: human, HepG2-A16-CD81EGFP cells; read-out: INHIBITION
Outline: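 Uninfected HepG2-A16-CD81EGFP cells, 3 × 10^3 per well, 1536-well, plated on prespotted compound at 10 μM final, parasite-free screening media added to match infected plates; puromycin 10 μM positive, DMSO 0.5% negative; run in parallel with 48 h PbLuc assay at 37 °C, 5% CO2; viability by CellTiter-Glo luminescence, normalized to controls.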

## Cc1csc(NC(=O)CN(C)CCOc2cccc(F)c2)n1
  cytotoxicity at 10 µM: 0.115%

## CS(=O)(=O)c1ccc(CNC[C@H]2COCc3nc4cccnc4n32)cc1
  cytotoxicity at 10 µM: -0.505%

## Cc1cc2nc(CO[C@H]3CN(C)C[C@H]3F)[nH]c2cc1C
  cytotoxicity at 10 µM: 2.78%

## CCOC(=O)N1[C@@H](c2ccco2)[C@@H](CO)C[C@]12CCCCNC2=O
  cytotoxicity at 10 µM: 0.644%

## CC(C)C1SCC(=O)Nc2c1c(O)nn2C1CCCC1 (stereo unspecified)
  cytotoxicity at 10 µM: 1.4%

## O=C(NCC(Cc1cccc(F)c1)N1CCCC1=O)C1CCCC1 (stereo unspecified)
  cytotoxicity at 10 µM: 1.39%

## CN(C)CC(=O)N1CC[C@H]2OCC[C@@]2(COCC2CC2)C1
  cytotoxicity at 10 µM: 0.165%

## Cc1cccc(N2CC[C@H]3[C@H]2CCN3C(=O)c2cnn(C)c2)n1
  cytotoxicity at 10 µM: 1.24%

## COCCC(=O)N1CC[C@@H](N2CCN(C)CC2)[C@@H]1Cc1ccccc1
  cytotoxicity at 10 µM: 7.7%

## CCN1C(=O)C2(CCOCC2)c2cc(NC(=O)c3cnoc3C)ccc21
  cytotoxicity at 10 µM: -2.54%

## Cn1c(N)c2c(=O)n(C)c(-c3ccccc3)cc2c(C#N)c1=O
  cytotoxicity at 10 µM: 1.57%

## Cn1nc(CNC(=O)c2ccc(Cl)cc2)c2c1CCOC2
  cytotoxicity at 10 µM: 5.86%

## Cc1ccc(CNC(=O)c2ccc(F)cc2)o1
  cytotoxicity at 10 µM: -3.35%

## CN1CCN(C(=O)c2nnc3ccc(Cl)cc3n2)CC1
  cytotoxicity at 10 µM: 6.28%

## CCn1ccc(-c2cc(C(=O)O)n3ncc(Br)c3n2)n1
  cytotoxicity at 10 µM: -4.81%

## CCOC(=O)[C@H]1CNC[C@@H]1C(=O)OCC
  cytotoxicity at 10 µM: 6.1%

## Cc1cc(C2CCCN2C(=O)c2cnn(C)c2)on1 (stereo unspecified)
  cytotoxicity at 10 µM: -1.85%

## Cc1nnc2n1CC(CNCc1nc(-c3ccsc3)no1)CC2 (stereo unspecified)
  cytotoxicity at 10 µM: -4.68%

## CN(CCCn1cnc2c(N)ncnc21)Cc1ccccc1
  cytotoxicity at 10 µM: -4.87%

## CCOCCNC(=O)Nc1ccc(OCc2noc(C3CC3)n2)cc1
  cytotoxicity at 10 µM: 6.48%

## CNS(=O)(=O)c1ccccc1N1CCN(C(C)C(=O)OC)CC1 (stereo unspecified)
  cytotoxicity at 10 µM: 0.375%

## CC(C)Oc1ccc(CNC(=O)C2CCS(=O)(=O)C2)cn1 (stereo unspecified)
  cytotoxicity at 10 µM: 0.788%

## Cc1cnn(Cc2ccc(NC(=O)N[C@@H]3C=C[C@H](CO)C3)cc2)c1
  cytotoxicity at 10 µM: 7.76%

## CCOc1ccc(CNC(=O)N2CCCC(CO)C2)cc1F (stereo unspecified)
  cytotoxicity at 10 µM: 8.21%

## CC(NCc1ccc(-c2ccc(Cl)cc2)o1)c1nnc2n1CCC2 (stereo unspecified)
  cytotoxicity at 10 µM: -2.04%

## Cc1nc(C2(NCC(=O)NCc3cccs3)CCCCC2)no1
  cytotoxicity at 10 µM: 1.17%

## CCc1csc(NC(=O)NCc2ccccn2)n1
  cytotoxicity at 10 µM: -4.61%

## Cc1ncc2c(n1)CN(Cc1nc3c(F)cccc3[nH]1)CC2
  cytotoxicity at 10 µM: -4.74%

## Cc1ccc(C(=O)NCC(c2cnn(C)c2)N(C)C)c(O)c1 (stereo unspecified)
  cytotoxicity at 10 µM: -7.93%

## O=C(CN1CCC(OCC2CCCO2)CC1)NCC(F)(F)F (stereo unspecified)
  cytotoxicity at 10 µM: -1.2%

## COc1ccccc1C(=O)N1CCN(CCc2scnc2C)CC1
  cytotoxicity at 10 µM: 1.79%

## COC(=O)C(C)(C)C(C)(C)NC(=O)Nc1nnc(-c2ccccn2)s1
  cytotoxicity at 10 µM: 9.15%

## Cc1nc(CNC(=O)NC(C)c2ccc3c(c2)OCCCO3)cs1 (stereo unspecified)
  cytotoxicity at 10 µM: -0.535%

## NC(=O)Cn1ccc(NC(=O)C2(c3ccc(F)cc3)CC2)n1
  cytotoxicity at 10 µM: -2.82%

## NC(=O)C1CCN(C(=O)c2ccc(Sc3ccccn3)cc2)CC1
  cytotoxicity at 10 µM: 9.48%

## CC(C(=O)N1CCc2sccc2C1)N1CCCN(C2CC2)CC1 (stereo unspecified)
  cytotoxicity at 10 µM: 3.86%

## CCC(C)NC(=O)c1ccc(-c2ccco2)[nH]c1=O (stereo unspecified)
  cytotoxicity at 10 µM: -5.05%

## CCc1nc(CCNC(=O)Nc2ccc(C(=O)NC)cc2C)cs1
  cytotoxicity at 10 µM: 27.7%

## O=C(c1ccoc1)N1CCCn2nnc(COCC3CC3)c2C1
  cytotoxicity at 10 µM: -68.5%

## O=c1[nH][nH]cc1-c1ccnc(NCCN2CCCCC2)n1
  cytotoxicity at 10 µM: -10.4%

## CN(C)c1ncc(-c2ccc(NC(=O)[C@@H]3CCCCN3)cc2)cn1
  cytotoxicity at 10 µM: -7.94%

## CN(C)CCn1ccnc1C1CCCN(C(=O)CCc2cccnc2)C1 (stereo unspecified)
  cytotoxicity at 10 µM: -3.64%

## Cc1cc(C)nc(CN(C)c2nc(C3CCCC3)nc3c2cnn3C)c1
  cytotoxicity at 10 µM: 12.4%

## CSc1ccccc1NC(=O)CCC(=O)N(C)C1CCN(C)CC1
  cytotoxicity at 10 µM: -2.91%

## CC(C)c1noc(C2CCCN2C(=O)Cc2cn3ccsc3n2)n1 (stereo unspecified)
  cytotoxicity at 10 µM: 4.52%

## Cn1c(-c2ccccc2Cl)nc2cc(C(=O)NC(CO)CO)cnc21
  cytotoxicity at 10 µM: -10.8%

## Cc1cc(C)n(CCC2CC(=O)Nc3cc4[nH]ncc4cc32)n1 (stereo unspecified)
  cytotoxicity at 10 µM: -6.17%

## COc1cccc(N2CCN(C(=O)CO)CC2=O)c1
  cytotoxicity at 10 µM: 0.995%

## CC(CN1CCC2(CC1)N=C(N(C)C)NC2=O)c1ccccc1 (stereo unspecified)
  cytotoxicity at 10 µM: 2.92%

## Cc1cccc(C(C(=O)NCCCc2ccncc2)N(C)C)c1 (stereo unspecified)
  cytotoxicity at 10 µM: -8.38%

## O=C(c1coc(CN2CCN(c3ccccc3F)CC2)n1)N1CC=CC1
  cytotoxicity at 10 µM: -3.06%

## CN(CC1CCOC1)S(=O)(=O)c1cccc(C(=O)N2CCOCC2)c1 (stereo unspecified)
  cytotoxicity at 10 µM: -13.3%

## Cc1[nH]c2c(F)cccc2c1CC(=O)NCCCc1csc(N)n1
  cytotoxicity at 10 µM: -3.57%

## N[C@@H]1c2ccccc2C2(CCN(C(=O)c3ccc(CO)o3)CC2)[C@H]1O
  cytotoxicity at 10 µM: 3.92%

## CCc1[nH]c2c(CNC(=O)[C@@H]3CCCN3C)cc(C)cc2c1C
  cytotoxicity at 10 µM: -3.33%

## COc1ccc(Cl)cc1NC(=O)CCC1CCCN(Cc2ncon2)C1 (stereo unspecified)
  cytotoxicity at 10 µM: -4.18%

## CC(C)Cc1nnc(SCC(=O)O)n1-c1ccc(F)cc1F
  cytotoxicity at 10 µM: -6.13%

## Cc1ocnc1C(=O)N1CCN(C(=O)CC(C)C)[C@@H]2CS(=O)(=O)C[C@@H]21
  cytotoxicity at 10 µM: 12.2%

## C1CCC(c2nn3c(C4CCCO4)nnc3s2)C1 (stereo unspecified)
  cytotoxicity at 10 µM: 8.51%

## Cc1nc2ccccc2c(=O)n1CCC(=O)N1CCCCCC1
  cytotoxicity at 10 µM: -6.57%

## O=C1CC(N(C(=O)c2ccc(F)c(C(F)(F)F)c2)C2CC2)C(=O)N1 (stereo unspecified)
  cytotoxicity at 10 µM: -10.5%

## Cc1nc(CN2CCCC(NCCOc3cccc(C#N)c3)C2)no1 (stereo unspecified)
  cytotoxicity at 10 µM: -8.36%

## NC(=O)C1CCN(C(=O)NCc2ccccc2-n2cccn2)C1 (stereo unspecified)
  cytotoxicity at 10 µM: -18.4%

## CC(NC(=O)N(C)CCCOc1ccccc1)c1nncn1C (stereo unspecified)
  cytotoxicity at 10 µM: -5.4%

## c1cnn(CC2CCCCN2Cc2nc(-c3ccsc3)no2)c1 (stereo unspecified)
  cytotoxicity at 10 µM: -12.2%

## CC(C)c1noc(C(C)N2CCN(Cc3nnc(C4CC4)o3)CC2)n1 (stereo unspecified)
  cytotoxicity at 10 µM: -11.9%

## CC(C)c1n[nH]c(C2CN(CCCS(C)(=O)=O)CCO2)n1 (stereo unspecified)
  cytotoxicity at 10 µM: -11.9%

## Cc1ccc(CNC(=O)NCCCO)cc1
  cytotoxicity at 10 µM: -16.2%

## COc1cc(C(=O)N2CCC(c3n[nH]c(C)n3)CC2)cc(OC)c1C
  cytotoxicity at 10 µM: -10.9%

## Cc1noc(C)c1CN(C)CCC(=O)N1CCc2sccc2C1
  cytotoxicity at 10 µM: 0.265%

## COc1ccc(OCCNCCn2cccn2)cc1
  cytotoxicity at 10 µM: 2.05%

## CCN(CC)Cc1nc2c(o1)CN(C(=O)c1ccc3[nH]ccc3c1)C2
  cytotoxicity at 10 µM: 7.07%

## O=C1COC2(CCN(Cc3ccoc3)CC2)CN1CCn1cccn1
  cytotoxicity at 10 µM: 6.95%

## Cn1cc(C[C@H]2[C@H](N3CCOCC3)CCN2C2CCOCC2)cn1
  cytotoxicity at 10 µM: 5.13%

## COc1ccc(CN2CCn3cc(CN4CCCCC4)nc3C2)cc1
  cytotoxicity at 10 µM: 4.7%

## c1coc(CN2CCC3(CC2)COCCN(CCN2CCCC2)C3)c1
  cytotoxicity at 10 µM: -7.82%

## Cc1ccsc1CN1C[C@@H]2CN(Cc3cccnc3)CCO[C@@H]2C1
  cytotoxicity at 10 µM: 8%

## Cc1noc([C@H]2C[C@H]3OCC[C@H]3N(Cc3scnc3C)C2)n1
  cytotoxicity at 10 µM: -73.4%

## CC(C)N(C)Cc1nnc2n1CCN(Cc1ccncc1)CC2
  cytotoxicity at 10 µM: -2.42%

## CNC(=O)[C@@H]1CC[C@@H]2[C@@H](CCN2Cc2ccccc2F)O1
  cytotoxicity at 10 µM: 8.1%

## O=C(c1ccccc1)N1C[C@H]2CC[C@@H](C1)N(C(=O)CN1CCOCC1)C2
  cytotoxicity at 10 µM: 9.23%
